The source of these data is ChEMBL document CHEMBL2150929, “Lipidated peptidomimetics with improved antimicrobial activity” (ACS Med Chem Lett, 2012).

Values after ≈ are worked out from the molar mass of the structure shown. Active and inactive are the calls of the source. Where only a bound is given, the exact number is not on record here.

Usually MIC stands for the smallest concentration in the dilution series that meets the test's criterion for growth inhibition. A low value points to inhibition by little substance. Usually HC50 stands for the concentration giving 50% haemolysis.

Data set [1] concerns Staphylococcus epidermidis. Nature of the data set: Antimicrobial activity against methicillin-resistant Staphylococcus epidermidis RP62A after 24 hrs by broth micro-dilution method. The data set is classed as functional. Put shortly: (§1)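 MIC read as the lowest concentration giving complete inhibition of bacterial growth after 24 h of incubation. Pexiganan and a linear α-AApeptide were run alongside as positive controls.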
A general note: Dilution methods test growth across graded concentrations, often in twofold steps.

For another data set, the system named is Enterococcus faecalis. Nature of the data set: Antimicrobial activity against Vancomycin-resistant Enterococcus faecalis ATCC 700802 after 24 hrs by broth micro-dilution method. Format: functional. Particulars: ATCC 700802, 24 h. Put shortly:
as §1

In another data set the test system is Bacillus subtilis. Kind of data set: Antimicrobial activity against Bacillus subtilis BR151 after 24 hrs by broth micro-dilution method. Format: functional. Particulars: BR151, 24 h.
In the next data set the test system is Staphylococcus aureus. Kind of data set: Antimicrobial activity against methicillin-resistant Staphylococcus aureus ATCC 33592 after 24 hrs by broth micro-dilution method. Format: functional. Particulars: ATCC 33592, 24 h. Summed up:
as §1

Another data set deals with Candida albicans. Kind of data set: Antimicrobial activity against Candida albicans ATCC 10231 after 48 hrs by broth micro-dilution method. The data set is classed as functional. The note with it: ATCC 10231, 48 h.
A further data set has as its system Klebsiella pneumoniae. Nature of the data set: Antimicrobial activity against Klebsiella pneumoniae ATCC 13383 after 24 hrs by broth micro-dilution method. Format: functional. The note with it: ATCC 13383, 24 h.
Data set [2] can be described thus: Toxicity in RBC assessed as hemolysis. Format: cell-based, Erythrocyte. The note with it: for HC10: erythrocyte; for HC50: red blood cells (RBC). Put shortly: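 Hemolysis of red blood cells measured over a concentration range. H10 and H50 are the concentrations giving 10% and 50% hemolysis.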
The subject of data set [3] is Escherichia coli. Kind of data set: Induction of membrane disruption in Escherichia coli JM109 at 10 ug/ml after 2 hrs by Propidium iodide-staining based fluorescence microscopy. Format: functional, organism-based. Summed up: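 E. coli exposed to 10 μg/mL for 2 h, then stained with DAPI, which labels all cells, and propidium iodide, which enters cells with damaged membranes. Red PI fluorescence imaged by fluorescence microscopy against untreated controls.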

The next data set concerns Pseudomonas aeruginosa. Nature of the data set: Antimicrobial activity against Pseudomonas aeruginosa ATCC 27853 after 24 hrs by broth micro-dilution method. The data set is classed as functional. Particulars: ATCC 27853, 24 h.
Data set [4] deals with Escherichia coli. Nature of the data set: Antimicrobial activity against Escherichia coli JM109 after 24 hrs by broth micro-dilution method. Format: functional. The note with it: JM109, 24 h.

As to `CCCCCCCCCCCCCCCC(=O)NCCN(C(=O)CCCN)[C@@H](Cc1ccccc1)C(=O)NCCN(C(=O)CCCN)[C@@H](Cc1ccccc1)C(=O)NCCN(C(=O)CCCN)[C@@H](Cc1ccccc1)C(=O)NCCN(C(=O)CCCN)[C@@H](Cc1ccccc1)C(=O)NCCN(C(=O)CCCN)[C@@H](Cc1ccccc1)C(N)=O`, the MIC is 10 µg/mL (≈ 6.13 µM) in data set [1]; 4 µg/mL (≈ 2.45 µM) in the data set on Enterococcus faecalis; 4 µg/mL (≈ 2.45 µM) with Bacillus subtilis; 8 µg/mL (≈ 4.9 µM) in the data set on Staphylococcus aureus; 4 µg/mL (≈ 2.45 µM) in the data set on Candida albicans; 8 µg/mL (≈ 4.9 µM) with Klebsiella pneumoniae. The MIC against Pseudomonas aeruginosa came out at 12 µg/mL (≈ 7.35 µM); with Escherichia coli [4], 4 µg/mL (≈ 2.45 µM). Besides, the HC10 in data set [2] was determined as 20 µg/mL. In addition, the HC50 in [2] worked out at 250 µg/mL. The result in the data set on Escherichia coli [3] was Active.

“H-GIGKFLKKAKKFGKAFVKILKK-NH2 [PEXIGANAN]”: the MIC was 8 µg/mL in data set [1]; 32 µg/mL with Enterococcus faecalis; 4 µg/mL against Bacillus subtilis; 16 µg/mL with Staphylococcus aureus; 124 µg/mL with Candida albicans; 8 µg/mL in the data set on Klebsiella pneumoniae. Moreover, the minimal inhibitory concentration (MIC) in the data set with Pseudomonas aeruginosa and in the data set with Escherichia coli [4] was 8 µg/mL throughout. Further, the HC10 in data set [2] is 181 µg/mL. In [2], the HC50 was found to be 495 µg/mL.

As to `CCCCCCCCCCCCCCCC(=O)NCCN(C(=O)CCCN)[C@@H](Cc1ccccc1)C(=O)NCCN(C(=O)CCCN)[C@@H](Cc1ccccc1)C(=O)NCCN(C(=O)CCCN)[C@@H](Cc1ccccc1)C(N)=O`, the MIC in data set [1] is 8 µg/mL (≈ 7.4 µM); against Enterococcus faecalis, 4 µg/mL (≈ 3.7 µM); against Bacillus subtilis, 2 µg/mL (≈ 1.85 µM); against Staphylococcus aureus, 4 µg/mL (≈ 3.7 µM); against Candida albicans it was 3 µg/mL (≈ 2.77 µM); in the data set on Klebsiella pneumoniae, greater than 50 µg/mL. In addition, the MIC with Pseudomonas aeruginosa amounted to 20 µg/mL (≈ 18.5 µM); in the data set on Escherichia coli [4] it was 8 µg/mL (≈ 7.4 µM). Moreover, in [2], the HC10 was 50 µg/mL. Besides, in data set [2], the HC50 stood at 300 µg/mL.

On to `CCCCCCCCCCCCCCCC(=O)NCCN(C(=O)CCC(C)C)[C@@H](CCCCN)C(=O)NCCN(C(=O)CCC(C)C)[C@@H](CCCCN)C(N)=O`, for which the MIC in [1] was 10 µg/mL (≈ 12.6 µM); against Enterococcus faecalis, 1 µg/mL (≈ 1.26 µM); in the data set on Bacillus subtilis, 2 µg/mL (≈ 2.52 µM); in the data set with Staphylococcus aureus, 5 µg/mL (≈ 6.3 µM); against Candida albicans, 2 µg/mL (≈ 2.52 µM); in the data set on Klebsiella pneumoniae, greater than 50 µg/mL. Besides, the MIC against Pseudomonas aeruginosa and against Escherichia coli [4] was greater than 50 µg/mL each time. Moreover, in [2], the HC10 was greater than 500 µg/mL. Moreover, the HC50 in data set [2] was greater than 500 µg/mL.

For the compound `CCCCCCCCCCCCCCCC(=O)NCCN(C(C)=O)[C@@H](C)C(=O)NCCN(C(C)=O)[C@@H](C)C(=O)NCCN(C(=O)CCCN)[C@@H](CCCCN)C(=O)NCCN(C(=O)CCCN)[C@@H](CCCCN)C(=O)NCCN(C(=O)CCCN)[C@@H](CCCCN)C(N)=O`, the MIC in [1] was found to be 10 µg/mL (≈ 7.48 µM); against Enterococcus faecalis it was 20 µg/mL (≈ 15 µM); in the data set on Bacillus subtilis, 4 µg/mL (≈ 2.99 µM); against Staphylococcus aureus it was 8 µg/mL (≈ 5.98 µM); against Candida albicans, 10 µg/mL (≈ 7.48 µM); in the data set on Klebsiella pneumoniae, 20 µg/mL (≈ 15 µM). Also, the figures for the MIC with Pseudomonas aeruginosa and in the data set with Escherichia coli [4] were 10 µg/mL (≈ 7.48 µM) and 4 µg/mL (≈ 2.99 µM), respectively. In addition, in data set [2], the HC10 worked out at 100 µg/mL. Besides, the HC50 in [2] was greater than 500 µg/mL.

Regarding `CCCCCCCCCCCCCCCC(=O)NCCN(C(=O)CCc1ccccc1)[C@@H](CCCCN)C(=O)NCCN(C(=O)CCc1ccccc1)[C@@H](CCCCN)C(N)=O`, the minimal inhibitory concentration (MIC) in data set [1] was 15 µg/mL (≈ 17.4 µM); against Enterococcus faecalis, 3 µg/mL (≈ 3.48 µM); against Bacillus subtilis, 4 µg/mL (≈ 4.64 µM); with Staphylococcus aureus it was 8 µg/mL (≈ 9.28 µM); with Candida albicans, 2 µg/mL (≈ 2.32 µM); in the data set with Klebsiella pneumoniae, greater than 50 µg/mL. In addition, the MIC in the data set on Pseudomonas aeruginosa and in the data set on Escherichia coli [4] was greater than 50 µg/mL in each case. In data set [2], the HC10 was greater than 500 µg/mL. In addition, the HC50 in data set [2] was greater than 500 µg/mL.

In the case of `CCCCCCCCCCCCCCCC(=O)NCCN(C(=O)CCc1ccccc1)[C@@H](CCCCN)C(=O)NCCN(C(=O)CCc1ccccc1)[C@@H](CCCCN)C(=O)NCCN(C(=O)CCc1ccccc1)[C@@H](CCCCN)C(N)=O`, the MIC in data set [1] is 20 µg/mL (≈ 17.2 µM); against Enterococcus faecalis, 10 µg/mL (≈ 8.58 µM); against Bacillus subtilis it was 2 µg/mL (≈ 1.72 µM); in the data set with Staphylococcus aureus it was 8 µg/mL (≈ 6.86 µM); against Candida albicans, greater than 50 µg/mL; in the data set on Klebsiella pneumoniae, greater than 50 µg/mL. Moreover, the minimum inhibitory concentration (MIC) with Pseudomonas aeruginosa and with Escherichia coli [4] was greater than 50 µg/mL throughout. Further, the HC10 in data set [2] stood at 15 µg/mL. Also, the HC50 in data set [2] was found to be 150 µg/mL.

For the compound `CCCCCCCCCCCCCCCC(=O)NCCN(C(C)=O)[C@@H](C)C(=O)NCCN(C(C)=O)[C@@H](C)C(=O)NCCN(C(=O)CCCN)[C@@H](Cc1ccccc1)C(=O)NCCN(C(=O)CCCN)[C@@H](Cc1ccccc1)C(=O)NCCN(C(=O)CCCN)[C@@H](Cc1ccccc1)C(N)=O`, the minimum inhibitory concentration (MIC) amounted to 4 µg/mL (≈ 2.87 µM) in [1]; 4 µg/mL (≈ 2.87 µM) in the data set with Enterococcus faecalis; 2 µg/mL (≈ 1.43 µM) in the data set on Bacillus subtilis; 4 µg/mL (≈ 2.87 µM) against Staphylococcus aureus; 20 µg/mL (≈ 14.3 µM) with Candida albicans; 8 µg/mL (≈ 5.74 µM) against Klebsiella pneumoniae. For the same compound, the MIC in the data set on Pseudomonas aeruginosa came out at 8 µg/mL (≈ 5.74 µM); in the data set with Escherichia coli [4], 30 µg/mL (≈ 21.5 µM). Further, the HC10 in data set [2] turned out to be 40 µg/mL. Further, the HC50 in [2] was determined as 400 µg/mL.
